The results in this text go back to ChEMBL document CHEMBL1146100, “Refinement of the benzodiazepine receptor site topology by structure-activity relationships of new N-(heteroarylmethyl)indol-3-ylglyoxylamides” (J Med Chem, 2006).

By Ki is commonly meant the equilibrium dissociation constant of an inhibitor or competing ligand from its target. What is called inhibition is the change of the read-out against control, counted positive when it falls.

Assay [1] concerns the target GABA-A receptor; anion channel. The assay is described as follows: Displacement of [3H]flumazenil from GABA-A receptor in bovine brain membranes. In kind it is cell membranes, Bos taurus.
For assay [2], the target named is GABA A receptor alpha-5/beta-3/gamma-2 (Rattus norvegicus) (UniProt P18508+P19969+P63079). The assay is described as follows: Inhibition of [3H]flumazenil binding to rat GABA-Aalpha5 receptor plus beta-3-gamma-2 at 10 uM in HEK293 cells. In kind it is cell-based.
Assay [3] has as its target GABA-A receptor; alpha-1/beta-2/gamma-2 (Rattus norvegicus, UniProt P18508+P62813+P63138). The assay is described as follows: Displacement of [3H]flumazenil from rat GABA-Aalpha1 receptor plus beta-2-gamma-2 in HEK293 cells. In kind it is cell-based. An outline of the steps:
(§1)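 Membranes from HEK293 cells stably expressing rat GABA-A subtypes (37 °C, 5% CO2, DMEM/F-12 with 10% FBS). Cells harvested, homogenized in 10 mM potassium phosphate pH 7.4, centrifuged at 48 000g for 30 min at 4 °C, washed twice, resuspended in the same buffer plus 100 mM KCl. Incubated with 1-2 nM [3H]flumazenil for 1 h at 4 °C to equilibrium. Nonspecific binding defined with 10^-5 M diazepam.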
In general terms: Displacement assays read how much labelled ligand stays bound in the presence of the test substance.

The target of assay [4] is GABA A receptor alpha-2/beta-2/gamma-2 (Rattus norvegicus, UniProt P18508+P23576+P63138). Kind of assay: Displacement of [3H]flumazenil from rat GABA-Aalpha2 receptor plus beta-2-gamma-2 in HEK293 cells. In kind it is cell-based. The essentials:
as §1

The target in assay [5] is GABA A receptor alpha-5/beta-3/gamma-2 (Rattus norvegicus, UniProt P18508+P19969+P63079). Kind of assay: Displacement of [3H]flumazenil from rat GABA-Aalpha5 receptor plus beta-3-gamma-2 in HEK293 cells. In kind it is cell-based. The essentials:
as §1

Assay [6] has as its target GABA A receptor alpha-2/beta-2/gamma-2 (Rattus norvegicus) (UniProt P18508+P23576+P63138). Kind of assay: Inhibition of [3H]flumazenil binding to rat GABA-Aalpha2 receptor plus beta-2-gamma-2 at 10 uM in HEK293 cells. In kind it is cell-based.

Sequence of GABA-A receptor; alpha-1/beta-2/gamma-2 (P18508 whole entry): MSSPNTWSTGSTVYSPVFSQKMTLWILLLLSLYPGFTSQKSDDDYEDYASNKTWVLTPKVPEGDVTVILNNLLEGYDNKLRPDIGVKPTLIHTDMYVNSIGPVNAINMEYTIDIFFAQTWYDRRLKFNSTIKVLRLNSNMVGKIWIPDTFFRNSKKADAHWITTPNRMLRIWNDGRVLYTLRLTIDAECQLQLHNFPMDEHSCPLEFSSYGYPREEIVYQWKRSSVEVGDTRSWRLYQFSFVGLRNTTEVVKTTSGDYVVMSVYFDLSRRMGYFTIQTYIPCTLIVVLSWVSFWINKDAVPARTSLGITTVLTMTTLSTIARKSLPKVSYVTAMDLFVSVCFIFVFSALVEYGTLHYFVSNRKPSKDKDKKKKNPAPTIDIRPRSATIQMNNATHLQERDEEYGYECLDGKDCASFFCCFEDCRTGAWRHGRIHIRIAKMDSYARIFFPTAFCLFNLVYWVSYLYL
Sequence of GABA-A receptor; alpha-1/beta-2/gamma-2 (P62813 whole entry): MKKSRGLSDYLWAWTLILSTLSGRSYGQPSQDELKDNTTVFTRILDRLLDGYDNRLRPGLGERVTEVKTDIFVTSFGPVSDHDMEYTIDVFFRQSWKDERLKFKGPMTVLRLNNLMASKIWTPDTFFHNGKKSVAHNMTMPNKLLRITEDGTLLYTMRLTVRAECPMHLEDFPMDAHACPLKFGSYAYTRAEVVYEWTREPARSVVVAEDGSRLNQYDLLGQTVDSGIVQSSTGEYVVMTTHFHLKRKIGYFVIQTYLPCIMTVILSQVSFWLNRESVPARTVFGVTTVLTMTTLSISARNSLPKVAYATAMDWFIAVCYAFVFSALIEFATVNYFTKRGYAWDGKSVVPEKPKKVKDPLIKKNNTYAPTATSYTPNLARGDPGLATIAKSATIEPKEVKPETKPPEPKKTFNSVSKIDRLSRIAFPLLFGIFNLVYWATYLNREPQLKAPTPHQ
Sequence of GABA-A receptor; alpha-1/beta-2/gamma-2 (P63138 whole entry): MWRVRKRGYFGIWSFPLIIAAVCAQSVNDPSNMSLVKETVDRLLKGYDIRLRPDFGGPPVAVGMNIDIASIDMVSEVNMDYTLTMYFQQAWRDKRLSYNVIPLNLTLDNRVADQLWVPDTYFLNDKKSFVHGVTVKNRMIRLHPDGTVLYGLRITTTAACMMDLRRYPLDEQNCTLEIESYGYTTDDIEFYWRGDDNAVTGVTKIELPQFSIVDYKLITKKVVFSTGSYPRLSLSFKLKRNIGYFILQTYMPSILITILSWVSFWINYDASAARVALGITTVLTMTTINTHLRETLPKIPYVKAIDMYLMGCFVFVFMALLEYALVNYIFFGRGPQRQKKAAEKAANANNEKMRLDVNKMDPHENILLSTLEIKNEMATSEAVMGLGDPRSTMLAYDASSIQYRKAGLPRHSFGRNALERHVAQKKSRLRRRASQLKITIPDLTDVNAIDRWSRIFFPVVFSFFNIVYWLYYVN
Sequence of GABA A receptor alpha-2/beta-2/gamma-2 (P18508 whole entry): as the sequence (P18508 whole entry) above
Sequence of GABA A receptor alpha-2/beta-2/gamma-2 (P23576 whole entry): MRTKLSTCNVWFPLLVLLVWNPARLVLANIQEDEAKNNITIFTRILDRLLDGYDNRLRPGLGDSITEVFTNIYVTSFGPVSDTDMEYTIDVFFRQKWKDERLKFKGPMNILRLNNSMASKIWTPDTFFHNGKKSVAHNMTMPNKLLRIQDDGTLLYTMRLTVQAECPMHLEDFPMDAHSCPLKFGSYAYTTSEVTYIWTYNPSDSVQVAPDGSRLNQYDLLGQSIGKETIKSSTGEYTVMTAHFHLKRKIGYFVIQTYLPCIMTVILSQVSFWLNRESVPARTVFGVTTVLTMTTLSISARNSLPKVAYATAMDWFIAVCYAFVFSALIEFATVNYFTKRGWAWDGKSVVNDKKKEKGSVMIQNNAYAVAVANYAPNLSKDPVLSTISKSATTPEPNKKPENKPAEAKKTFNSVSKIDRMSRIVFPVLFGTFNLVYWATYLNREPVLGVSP
Sequence of GABA A receptor alpha-2/beta-2/gamma-2 (P63138 whole entry): as the sequence (P63138 whole entry) above
Sequence of GABA A receptor alpha-5/beta-3/gamma-2 (P18508 whole entry): as the sequence (P18508 whole entry) above
Sequence of GABA A receptor alpha-5/beta-3/gamma-2 (P19969 whole entry): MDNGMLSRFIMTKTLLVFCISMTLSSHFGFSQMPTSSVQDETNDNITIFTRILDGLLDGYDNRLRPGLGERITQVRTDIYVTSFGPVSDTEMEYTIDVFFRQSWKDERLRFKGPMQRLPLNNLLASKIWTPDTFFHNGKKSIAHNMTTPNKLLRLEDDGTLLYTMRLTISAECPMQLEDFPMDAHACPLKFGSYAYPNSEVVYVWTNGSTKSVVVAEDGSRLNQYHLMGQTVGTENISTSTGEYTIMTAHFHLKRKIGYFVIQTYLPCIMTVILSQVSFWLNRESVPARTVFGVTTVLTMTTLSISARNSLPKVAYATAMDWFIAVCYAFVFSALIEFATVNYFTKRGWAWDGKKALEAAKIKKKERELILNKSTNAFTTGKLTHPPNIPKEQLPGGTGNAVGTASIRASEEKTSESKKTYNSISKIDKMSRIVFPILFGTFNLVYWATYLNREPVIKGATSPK
Sequence of GABA A receptor alpha-5/beta-3/gamma-2 (P63079 whole entry): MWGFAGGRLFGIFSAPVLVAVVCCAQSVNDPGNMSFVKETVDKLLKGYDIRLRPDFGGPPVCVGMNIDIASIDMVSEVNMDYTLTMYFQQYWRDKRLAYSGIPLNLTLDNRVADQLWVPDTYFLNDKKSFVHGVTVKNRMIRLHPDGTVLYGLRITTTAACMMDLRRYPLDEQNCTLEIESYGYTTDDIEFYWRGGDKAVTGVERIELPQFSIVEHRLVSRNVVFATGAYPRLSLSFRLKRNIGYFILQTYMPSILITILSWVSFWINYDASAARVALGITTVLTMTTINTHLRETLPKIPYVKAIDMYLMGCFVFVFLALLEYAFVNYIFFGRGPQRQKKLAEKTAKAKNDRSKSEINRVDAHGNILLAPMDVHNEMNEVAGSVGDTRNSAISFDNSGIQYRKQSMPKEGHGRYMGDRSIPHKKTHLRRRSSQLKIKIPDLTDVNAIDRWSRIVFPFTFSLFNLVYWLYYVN

In the case of `O=C(NCc1ncc[nH]1)C(=O)c1c[nH]c2ccccc12`, the Ki in assay [1] came out at 1750 nM.
As for `O=C(NCc1ccco1)C(=O)c1c[nH]c2ccc([N+](=O)[O-])cc12`, the inhibition in assay [2] is 28%. Moreover, the Ki in assay [3] is 20 nM; in assay [4] it was 155 nM; in assay [1], 12.6 nM.
Compound `O=C(NCc1cccs1)C(=O)c1c[nH]c2ccc([N+](=O)[O-])cc12` returned an inhibition constant Ki in assay [1] of 128 nM.
In the case of `O=C(NCc1ncc[nH]1)C(=O)c1c[nH]c2ccc([N+](=O)[O-])cc12`, the Ki in assay [1] is more than 10000 nM.
Take `O=C(NCc1ccc[nH]1)C(=O)c1c[nH]c2ccccc12`: the figures for the Ki in assay [3], in assay [5] and in assay [1] were 271 nM, 1500 nM and 531 nM, respectively. The inhibition in assay [6] came out at 47%.
As to `O=C(NCc1ccoc1)C(=O)c1c[nH]c2ccccc12`, the Ki in assay [1] was found to be 447 nM.
Still for that read-out and setting: under `Cc1ccc(CNC(=O)C(=O)c2c[nH]c3ccccc23)o1` stands 249 nM; under `O=C(NCc1ccsc1)C(=O)c1c[nH]c2ccc([N+](=O)[O-])cc12`, 148 nM.
`O=C(NCc1cc[nH]c1)C(=O)c1c[nH]c2ccc([N+](=O)[O-])cc12`: the Ki in assay [3] was 9.2 nM; in assay [4], 154 nM; in assay [5], 1600 nM; in assay [1], 21 nM.
As to `O=C(NCc1ccoc1)C(=O)c1c[nH]c2ccc([N+](=O)[O-])cc12`, the inhibition in assay [2] is 9%. Further, the Ki in assay [3] is 56.6 nM; in assay [4], 236 nM; in assay [1], 22 nM.
`O=C(NCc1cccnc1)C(=O)c1c[nH]c2ccccc12` gave a Ki in assay [1] of 105 nM.
Same read-out and setting: under `O=C(NCc1ccccn1)C(=O)c1c[nH]c2ccccc12` stands 6000 nM.
As to `O=C(NCc1ccc[nH]1)C(=O)c1c[nH]c2ccc([N+](=O)[O-])cc12`, the inhibition in assay [2] was 5%. In addition, the Ki was 73.5 nM in assay [3], 585 nM in assay [4] and 33 nM in assay [1].
On to `O=C(NCc1cccs1)C(=O)c1c[nH]c2ccccc12`, for which the affinity in assay [1], expressed as Ki, was 285 nM.
On the same count and under the same terms, under `O=C(NCc1cccnc1)C(=O)c1c[nH]c2ccc([N+](=O)[O-])cc12` stands 483 nM; under `Cc1ccc(CNC(=O)C(=O)c2c[nH]c3ccc([N+](=O)[O-])cc23)o1`, 15.6 nM.
Still for that read-out and setting: as for `O=C(NCc1cc2ccccc2[nH]1)C(=O)c1c[nH]c2ccc([N+](=O)[O-])cc12`, the figure is more than 10000 nM; as for `O=C(NCc1ccco1)C(=O)c1c[nH]c2ccccc12`, 324 nM.
Take `O=C(NCc1cc[nH]c1)C(=O)c1c[nH]c2ccccc12`: the Ki worked out at 272 nM in assay [3], 681 nM in assay [5] and 204 nM in assay [1]. The inhibition in assay [6] came to 46%.
The compound `O=C(NCc1ccsc1)C(=O)c1c[nH]c2ccccc12` displayed a Ki in assay [1] of 212 nM.
On the same count and under the same terms, as for `O=C(NCc1ccncc1)C(=O)c1c[nH]c2ccc([N+](=O)[O-])cc12`, the figure is 770 nM; as for `O=C(NCc1ccncc1)C(=O)c1c[nH]c2ccccc12`, 426 nM; as for `O=C(NCc1ccccn1)C(=O)c1c[nH]c2ccc([N+](=O)[O-])cc12`, 439 nM.
`Cn1cccc1CNC(=O)C(=O)c1c[nH]c2ccccc12` yielded a Ki in assay [1] of 4590 nM.
Same read-out and setting: as for `Cn1cccc1CNC(=O)C(=O)c1c[nH]c2ccc([N+](=O)[O-])cc12`, the figure is 134 nM; as for `O=C(NCc1cc2ccccc2[nH]1)C(=O)c1c[nH]c2ccccc12`, 1130 nM.
